The text below walks through data of ChEMBL document CHEMBL3352196, “Synthesis, structural characterization and effect on human granulocyte intracellular cAMP levels of abscisic acid analogs” (Bioorg Med Chem, 2015).

Experiment [1] is filed under the species Homo sapiens. The experiment in a line: Increase in intracellular cAMP level in human granulocytes at 1 to 50 uM incubated for 1 min at 25 degC. Type of experiment: functional, cell-based. The method in brief:
(§1)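 Human granulocytes were rested overnight after purification, pelleted at 200×g for 5 min, and resuspended at 1.5 × 10⁷/ml in HBSS with Ca and Mg. Cells were preincubated 5 min at 25 °C with the PDE inhibitor Ro-20-1724, then given analog alone for 1 min at 25 °C. Perchloric acid at 4 °C stopped the reaction, and supernatant was neutralized to pH 7.5 with K2CO3. cAMP was read by [³H]-cAMP competitive radioimmunoassay and reported relative to untreated cells.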

The species named for experiment [2] is Homo sapiens. The experiment in a line: Inhibition of 1 uM ABA-induced Increase in intracellular cAMP level in human granulocytes at 50 uM incubated for 1 min at 25 degC. Type of experiment: functional, cell-based. The procedure, abridged:
(§2)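 Cells were rested overnight, then resuspended at 1.5 × 10⁷/ml in HBSS containing Ca and Mg. After a 5 min preincubation at 25 °C with Ro-20-1724 (PDE inhibitor), aliquots received ABA with or without analog for 1 min at 25 °C; untreated cells were the control. Cold perchloric acid ended the reaction; lysate was spun, neutralized with K2CO3 to pH 7.5, and cleared of KClO4. cAMP was measured by [³H]-cAMP radioimmunoassay and given as increase over control.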

In the next experiment the target is T1, LanC-like protein 2 (Homo sapiens, UniProt Q9NS86).
T1 sequence (Q9NS86 whole entry): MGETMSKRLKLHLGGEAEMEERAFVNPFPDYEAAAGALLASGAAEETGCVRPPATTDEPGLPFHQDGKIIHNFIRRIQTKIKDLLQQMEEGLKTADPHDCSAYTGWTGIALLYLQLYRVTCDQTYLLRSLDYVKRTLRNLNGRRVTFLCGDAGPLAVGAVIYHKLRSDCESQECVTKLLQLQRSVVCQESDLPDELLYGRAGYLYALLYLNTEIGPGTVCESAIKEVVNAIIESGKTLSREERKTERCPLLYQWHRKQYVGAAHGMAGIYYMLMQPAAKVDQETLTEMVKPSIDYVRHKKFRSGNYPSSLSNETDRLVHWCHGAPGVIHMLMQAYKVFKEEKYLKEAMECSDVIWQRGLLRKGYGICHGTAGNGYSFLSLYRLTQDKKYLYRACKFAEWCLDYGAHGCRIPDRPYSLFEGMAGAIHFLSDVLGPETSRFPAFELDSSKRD
Kind of experiment: Inhibition of ABA binding to LANCL2 (unknown origin).

A short description of experiment [3]: Inhibition of 1 uM ABA-induced Increase in intracellular cAMP level in human granulocytes incubated for 1 min at 25 degC. Type of experiment: functional, cell-based. The procedure, abridged:
as §2

The species entered for experiment [4] is Homo sapiens. Kind of experiment: Increase in intracellular cAMP level in human granulocytes at 50 uM incubated for 1 min at 25 degC. Type of experiment: functional, cell-based. The method in brief: as §1
The species named for experiment [5] is Homo sapiens. The experiment in a line: Increase in intracellular cAMP level in human granulocytes at 1 to 10 uM incubated for 1 min at 25 degC. Type of experiment: functional, cell-based. The method in brief: as §1
The species entered for experiment [6] is Homo sapiens. Kind of experiment: (§3) Increase in intracellular cAMP level in human granulocytes at 1 uM incubated for 1 min at 25 degC. Type of experiment: functional. The method in brief: as §1
The species named for experiment [7] is Homo sapiens. The experiment in a line: Potentiation of 1 uM ABA-induced Increase in intracellular cAMP level in human granulocytes at 50 uM incubated for 1 min at 25 degC. Type of experiment: functional, cell-based. The procedure, abridged:
as §2

The species entered for experiment [8] is Homo sapiens. Kind of experiment: Inhibition of 1 uM ABA-induced Increase in intracellular cAMP level in human granulocytes at 1 to 10 uM incubated for 1 min at 25 degC. Type of experiment: functional, cell-based. The procedure, abridged:
as §2

A short description of experiment [9]: as §3. Type of experiment: functional. The method in brief: as §1

Structures are written as SMILES. The source made the active and inactive calls. The rule behind the calls is not given here.

Take `COC(=O)/C=C(C)\C=C\c1c(C)cc(OC(C)=O)c(C)c1C`: in the experiment filed under Homo sapiens [1], the outcome was inactive. For the same molecule, the inhibition entry in the experiment filed under Homo sapiens [2] is “inactive”.

For `CC(=C/C(=O)O)/C=C/C1(O)C(C)(C)CC(=O)C2OC21C` (racemic), the IC50 at LanC-like protein 2 is 6.56 nM; in [3], 0.7 nM. Also, the inhibition entry in the experiment listed under Homo sapiens [2] is “Active”.

For `CC(=O)/C=C/C12OC1(C)CCCC2(C)C` (racemic), the result in the experiment listed under Homo sapiens [4] was Active. In the experiment filed under Homo sapiens [5], the result was inactive. The inhibition result in the experiment filed under Homo sapiens [2] is “inactive”.

For the molecule `CC(=O)OC1C=C(C)C(O)(/C=C/C(C)=C\C(=O)O)C(C)(C)C1` (racemic), the outcome in the experiment listed under Homo sapiens [1] was Active.

In the case of `CC1=CC(=O)CC(C)(C)C1(O)/C=C/C(C)=C\C(=O)Nc1ccc(N)cc1` (racemic), the result in the experiment filed under Homo sapiens [1] was inactive. Besides, in the experiment filed under Homo sapiens [2], the inhibition entry is “inactive”.

On to `CC1=CC(=O)CC(C)(C)C1(O)/C=C/C(C)=C\C(=O)Nc1ccccc1` (racemic), for which the outcome in the experiment filed under Homo sapiens [1] and in the experiment listed under Homo sapiens [6] was Active.

Turning to `CC1=CC(=O)CC(C)(C)C1(O)/C=C/C(C)=C\C(=O)OC(C)(C)C` (racemic), the outcome in the experiment listed under Homo sapiens [1] was Active. Moreover, in the experiment listed under Homo sapiens [7], the result was inactive.

As to `CC1=CC(=O)CC(C)(C)C1(O)/C=C/C(C)=C\C(=O)OCC(=O)OC(C)(C)C` (racemic), the outcome in the experiment listed under Homo sapiens [6] and in the experiment filed under Homo sapiens [5] was Active.

With `CC1=CC(=O)CC(C)(C)C1(O)/C=C/C(C)=C\C(=O)OCC(=O)OCC(=O)O` (racemic), in the experiment listed under Homo sapiens [8], the inhibition result was “inactive”. Besides, the result in the experiment listed under Homo sapiens [4] was inactive. In addition, the inhibition result in the experiment filed under Homo sapiens [2] is “Active”.

Consider `CC1=CC(=O)CC(C)(C)C1(O)/C=C/C(C)=C\CO` (racemic), for which the result in the experiment listed under Homo sapiens [1] was Active.

For the molecule `CC1=CC(=O)O/C1=C\C1(O)C(C)=CC(=O)CC1(C)C` (racemic), the result in the experiment filed under Homo sapiens [1] was Active.

For `CC1=CC(O)CC(C)(C)C1(O)/C=C/C(C)=C\C(=O)O` (racemic), the outcome in the experiment filed under Homo sapiens [1] was Active.

Consider `CC1=CC(O)CC(C)(C)C1(O)/C=C/C(C)=C\C(=O)OCC(=O)OC(C)(C)C` (racemic), for which, in the experiment filed under Homo sapiens [1], the outcome was inactive. For the same molecule, the inhibition result in the experiment listed under Homo sapiens [2] is “inactive”.

For `CC1=CC(O)CC(C)(C)C1(O)/C=C/C(C)=C\CO` (racemic), the outcome in the experiment listed under Homo sapiens [1] was Active.

Regarding `CCN(CC)C(=O)/C=C(C)\C=C\C1(O)C(C)=CC(=O)CC1(C)C` (racemic), in the experiment listed under Homo sapiens [1], the outcome was Active.

For `COC(=O)/C=C(C)\C=C\C1(O)C(C)=CC(=O)CC1(C)C` (racemic), the result in the experiment filed under Homo sapiens [1] and in the experiment listed under Homo sapiens [7] was Active.

For `COC(=O)/C=C(C)\C=C\C1(O)C(C)=CC(O)CC1(C)C` (racemic), in the experiment filed under Homo sapiens [1], the outcome was inactive. The inhibition entry in the experiment filed under Homo sapiens [2] was “inactive”.

`COc1ccc(NC(=O)/C=C(C)\C=C\C2(O)C(C)=CC(=O)CC2(C)C)cc1` (racemic): the result in the experiment filed under Homo sapiens [1] and in the experiment filed under Homo sapiens [6] was Active.

Consider `CC1=CC(=O)CC(C)(C)[C@@]1(O)/C=C/C(C)=C\C(=O)O` (racemic) [(+)-ABSCISIC ACID], for which, in [9], the Activity is reported as 35%.
